Data as given in PubChem BioAssay AID1885 (Broad Institute, 2009).
Hit rate of the full screen: of about 300,000 compounds, about 4,400 (1.5%) were called active. Many of the other results were omitted from the sample, so actives are more common in it than they were. Unmarked numbers belong to inactive results.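 How the source made its calls: active means mean inhibition across valid replicates above about 55% (limit read from the data); inconclusive means mean below that limit but half or more replicates reach it; inactive means mean below it, under half of replicates reach it.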

assay: inhibitors of intracellular T. cruzi growth, primary screen, luminescence, NIH3T3 host cells (AID 1885);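 further: signal also drops with host cell toxicity which is not excluded here; 0% = plate median of DMSO wells and 100% = zero luminescence signal; higher percent means less beta-gal luminescence so fewer parasites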; details: T. cruzi beta-gal in NIH3T3, luminescence, 90 h; hits give high values; concentration not given here
In short: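 Read-out: Parasite load inhibition, % | Test system: Mouse NIH/3T3 fibroblasts infected with β-gal-expressing T. cruzi Tulahuen C4 | Amount: 5,000 cells/well | Medium: DMEM, 2% fetal bovine serum | Signal: GalScreen β-gal luminescence, detergent lysis, 60 min | Timing: 3 h attach, ≥90 h co-culture | Also added: Tulahuen C4 trypomastigotes, 5000/well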

Row | SMILES | inhibition
1 | Cc1cc2c(C)nc(N/N=C/c3ccccc3)nc2o1 | 22.4%
2 | CCOC(=O)C[C@H]1c2ccc(C(F)(F)F)cc2S(=O)(=O)N1c1ccccc1 | -7.83%
3 | O=C(COC(=O)c1ncc(Cl)c(Cl)c1Cl)NNC(=O)c1ccccc1 | -29.7%
4 | Cc1c(NC(=O)CSc2cccc3cccnc23)c(=O)n(-c2ccccc2)n1C | 67.7% (active)
5 | COc1ccccc1CN1CCN(Cc2cc(OC)c(OC)cc2OC)CC1 | 25.3%
6 | CC1CCN(C(=O)c2cccc(S(=O)(=O)N3CCCc4ccccc43)c2)CC1 | 12.1%
7 | Cc1cccc(NC(=O)Nc2nnc(-c3ccccc3)o2)c1 | -4.53%
8 | Cc1cccc(NC(=O)c2ccc([N+](=O)[O-])o2)c1 | 41.2%
9 | CC[C@@]12C(=O)N(c3ccccc3)C(=O)N1[C@H](c1ccc(Br)cc1)[C@@H]1C(=O)N(C(C)(C)C)C(=O)[C@@H]12 | 1.35%
10 | COc1ccc(NC(=O)CSc2nc(NS(=O)(=O)c3ccc(C)cc3)cc(=O)[nH]2)cc1 | 7.86%
11 | COc1ccccc1N(CC(=O)Nc1ccccc1C(=O)N1CCCC1)S(C)(=O)=O | -3.65%
12 | COCCn1nnnc1C(c1cc2ccc(OC)cc2[nH]c1=O)N1CCc2ccccc2C1 (stereo unspecified) | -9.17%
13 | N#CCc1c(C#N)c(N)nc(N2CCCC2)c1C#N | 8.26%
14 | COc1cccc(C(=O)NCCS(=O)(=O)NCC2CCCO2)c1 (stereo unspecified) | -7.57%
15 | COc1ccc(C(CNC(=O)c2ccc(S(=O)(=O)Nc3ccccc3C)cc2)N2CCOCC2)cc1 (stereo unspecified) | -0.159%
16 | O=C(COc1ccc2ccc(=O)oc2c1)NCC(O)c1ccccc1 (stereo unspecified) | -12.4%
17 | COc1ccc(Cc2cc(-c3ccc(F)cc3)n[nH]c2=O)cc1 | -6.16%
18 | Cc1ccc(NC(=O)CSc2cccc3cccnc23)c(C)c1 | 26.2%
19 | CCN1C(=O)[C@H]2[C@@H](c3ccc(-c4ccc(OC)cc4)cc3)N[C@@](Cc3ccccc3)(C(=O)OC)[C@H]2C1=O | -3.65%
20 | COC(=O)c1[nH]c2ccccc2c1NC(=O)CN1CCCc2ccccc21 | 67.6% (active)
21 | COc1ccc(C(C)=O)cc1COc1ccc(Cl)c(C)c1 | 14.6%
22 | O=C(CN1CCN(S(=O)(=O)c2ccc(F)cc2)CC1)Nc1ccccc1F | 4.08%
23 | CN1CCC(=NNC(=O)c2ccc(N(Cc3ccc(Cl)cc3)S(C)(=O)=O)cc2)CC1 | 8.52%

Row | SMILES | inhibition
24 | Cc1cc(C)c(S(=O)(=O)N2CCCC2CNC(=O)c2ccc3c(c2)OCO3)c(C)c1 (stereo unspecified) | -2.11%
25 | Cc1cc(NC(=O)c2ccc(F)cc2)ccc1NC(=O)c1ccco1 | 14%
26 | Cc1nc(Nc2ccccc2F)c2nnn(Cc3ccccc3Cl)c2n1 | -8.04%
27 | CC(C)CN(C(=O)COC(=O)c1ccc(Cl)c(N)c1)c1c(N)n(Cc2ccccc2)c(=O)[nH]c1=O | 10.2%
28 | COc1cccc(NC(=O)CN(C)C(=O)CSCc2nc3scc(-c4cccs4)c3c(=O)[nH]2)c1 | -4.78%
29 | O=C(O)c1ccn(COc2ccc(Br)cc2)n1 | -13.4%
30 | NC(N)=Nc1nc(-c2ccccc2)c2cc(Cl)ccc2n1 | 65.4% (active)
31 | CCc1ccc(Oc2nc([N+](=O)[O-])nn2C)cc1 | 66.5% (active)
32 | O=C(Nc1ccc(F)c([N+](=O)[O-])c1)C1CC(=O)N(Cc2ccccc2)C1 (stereo unspecified) | 11.3%
33 | O=C(NNS(=O)(=O)c1ccc(F)cc1)C1CCCCC1 | -13.6%
34 | CCN1C(=O)[C@@H]2[C@@H](c3ccc(-c4cccc(Cl)c4)cc3)N3CCC[C@@]3(C(=O)OC)[C@@H]2C1=O | 4.08%
35 | CCN(CC)c1ccc(S(=O)(=O)N2CCOCC2)cc1NC(=O)CSc1cccc[n+]1[O-] | 5.13%
36 | COc1ccc(CC(=O)Nc2ccc3c(c2)CCC3)cc1S(=O)(=O)N1CCOCC1 | -10.7%
37 | CCN(CC)P(=O)(Nc1ccc(SC(F)F)cc1)c1ccc(N(C)C)cc1NC(=O)c1ccco1 (stereo unspecified) | 68.4% (active)
38 | COc1ccc(C(=O)/C=C/c2ccc(-c3ccccc3)cc2)cc1CSCC(=O)O | -21%
39 | O=C(CC1SC(N2CCCC2)=NC1=O)Nc1ccc(C(=O)NCCc2ccc(F)cc2)cc1 (stereo unspecified) | -6.73%
40 | CC(C)Oc1c(Br)cc(Br)cc1/C=N/NC(N)=S | 66.9% (active)
41 | COc1ccc(N2CCC(CNC(=S)Nc3c(C)cccc3C)C2)cc1 (stereo unspecified) | 55.3% (active)
42 | CN(C)CCOCCOc1ccc(Cl)c2ccccc12 | 33.2%
43 | COc1ccc(N(CC(=O)N2CCOCC2)S(=O)(=O)c2ccccc2)cc1Cl | -3.61%
44 | O=C(Nc1ccc2ccccc2c1)Nc1ccc2snnc2c1 | 57.6% (active)
45 | COc1ccc(CNc2ccc3c(c2)CCC3)cc1OC | 65.6% (active)
46 | Cc1ccc2nc(SCC(=O)N3CC(C)OC(C)C3)nc(=O)n2c1 (stereo unspecified) | -6.75%
